Results reported in publication PMC10975586 (ACS Omega, 2024).
“And” between values parts separate entries of the source, which are not always exact repeats. Equal entries are not always repeated. “Also recorded” adds a separate entry of the source. Where two headings read alike, the source gives them in different places.

How the values were obtained:
jack bean (JB) urease = jack bean (JB) urease (Canavalia ensiformis, UniProt P07374); assay: Urease inhibitory assay; format: biochemical; details: for inhibition at 250 µM: read-out: inhibition (%) at 0.25 mM, JB urease; for inhibition at 250 µM / inhibition (%) at 0.25 mM: 0.25 mM, mean ± SEM, n = 3–4; for urease inhibitory profile (in words) / inhibition (%) at 0.25 mM: JB urease
JB urease enzyme = JB urease enzyme (Canavalia ensiformis, UniProt P07374); assay: Kinetic analysis of JB urease inhibition; format: biochemical, jack bean; details: for Vmax: in presence of the inhibitor
Outline: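 Jack bean urease (1 unit/well) in 50 mM phosphate buffer pH 7.4 is preincubated with test compound for 10 min at 37 °C. Urea is added from a 50 mM solution and the reaction runs 15 min. Phenol-alkali reagent stops it, and A630 is read after 10 min. Mode of inhibition, Km, Vmax and Ki come from double-reciprocal plots and nonlinear regression (mean ± SEM, n = 3).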

Chain of jack bean (JB) urease (P07374 whole entry, looked up): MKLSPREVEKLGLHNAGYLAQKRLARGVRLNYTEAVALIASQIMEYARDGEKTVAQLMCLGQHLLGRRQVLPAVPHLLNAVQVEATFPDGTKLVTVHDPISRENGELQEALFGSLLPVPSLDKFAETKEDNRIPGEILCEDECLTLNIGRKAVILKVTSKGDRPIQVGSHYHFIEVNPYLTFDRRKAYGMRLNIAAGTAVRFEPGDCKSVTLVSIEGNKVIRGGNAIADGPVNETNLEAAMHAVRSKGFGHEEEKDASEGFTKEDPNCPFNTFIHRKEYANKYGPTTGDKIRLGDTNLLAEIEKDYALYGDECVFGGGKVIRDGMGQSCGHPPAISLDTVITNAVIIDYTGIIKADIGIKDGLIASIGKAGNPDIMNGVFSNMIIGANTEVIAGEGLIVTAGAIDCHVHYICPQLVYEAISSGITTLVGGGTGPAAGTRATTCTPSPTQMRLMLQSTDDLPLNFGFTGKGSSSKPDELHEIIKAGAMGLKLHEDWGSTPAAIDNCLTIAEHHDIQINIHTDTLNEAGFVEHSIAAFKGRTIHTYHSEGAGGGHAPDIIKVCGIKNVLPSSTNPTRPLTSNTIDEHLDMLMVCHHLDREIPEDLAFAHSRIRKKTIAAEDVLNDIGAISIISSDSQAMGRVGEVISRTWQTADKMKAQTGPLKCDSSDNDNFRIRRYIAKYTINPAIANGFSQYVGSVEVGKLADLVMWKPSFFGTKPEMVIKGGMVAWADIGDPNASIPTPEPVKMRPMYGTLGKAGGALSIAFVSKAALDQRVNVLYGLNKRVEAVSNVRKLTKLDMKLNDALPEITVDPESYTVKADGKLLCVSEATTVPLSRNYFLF
Chain of JB urease enzyme (P07374 whole entry, looked up): as above

SMILES	IC50 (jack bean (JB) urease) [µM]	inhibition at 250 µM (jack bean (JB) urease) [%]	further results
C=CC1=C(C(=O)O)N2C(=O)[C@@H](NC(=O)/C(=N\OCC(=O)O)c3csc(N)n3)[C@H]2SC1 [cefixime]	215.5 ± 0.76	68.5 ± 1.85	urease inhibitory profile (in words) (jack bean (JB) urease): poor inhibitory potential
CCN1CCN(C(=O)N[C@@H](C(=O)N[C@@H]2C(=O)N3C(C(=O)O)=C(CSc4nnnn4C)CS[C@H]23)c2ccc(O)cc2)C(=O)C1=O [cefoperazone]	–	34.54 ± 0.26	–
CC=CC1=C(C(=O)O)N2C(=O)[C@@H](NC(=O)[C@H](N)c3ccc(O)cc3)[C@H]2SC1 [cefprozil]	–	–	inhibition (%) at 0.25 mM (jack bean (JB) urease): 42.76 ± 0.27%
CC1=C(C(=O)O)N2C(=O)[C@@H](NC(=O)[C@H](N)C3=CCC=CC3)[C@H]2SC1 [cefradine]	226.8 ± 0.95	54.9 ± 1.54	–
CO/N=C(\C(=O)N[C@@H]1C(=O)N2C(C(=O)O)=CCS[C@H]12)c1csc(N)n1 [ceftizoxime]	–	32.41 ± 0.24	–
CO/N=C(\C(=O)N[C@@H]1C(=O)N2C(C(=O)O)=C(CSc3nc(=O)c(=O)[nH]n3C)CS[C@H]12)c1csc(N)n1 [ceftriaxone]	157.4 ± 0.42	72.6 ± 0.98	urease inhibitory profile (in words) (jack bean (JB) urease): poor inhibitory potential
CO/N=C(\C(=O)N[C@@H]1C(=O)N2C(C(=O)O)=C(COC(N)=O)CS[C@H]12)c1ccco1 [cefuroxime]	241.5 ± 0.87	51.7 ± 1.56	–
C[C@@H]1CN(c2c(F)c(N)c3c(=O)c(C(=O)O)cn(C4CC4)c3c2F)C[C@H](C)N1 [sparfloxacin]	213.9 ± 0.32	57.6 ± 0.62	–
NC(N)=S [thiourea]	–	–	type of inhibition (JB urease enzyme; JB urease): competitive; Vmax (JB urease enzyme; JB urease): 110.1 µM/min; Ki (JB urease enzyme; JB urease, inhibitory constant): 19.7 µM; inhibition (%) at 0.25 mM (jack bean (JB) urease): 98.21 ± 0.18%

Further compounds by falling IC50 (jack bean (JB) urease), results first:

IC50 (jack bean (JB) urease) [µM]	inhibition at 250 µM (jack bean (JB) urease) [%]	SMILES	further results
145.8 ± 0.37	72.5 ± 0.94	CC1=C(C(=O)O)N2C(=O)[C@@H](NC(=O)[C@H](N)c3ccccc3)[C@H]2SC1 [cefalexin]	urease inhibitory profile (in words) (jack bean (JB) urease): poor inhibitory potential
135.3 ± 0.39	75.27 ± 0.74	COc1c(N2C[C@@H]3CCCN[C@@H]3C2)c(F)cc2c(=O)c(C(=O)O)cn(C3CC3)c12 [moxifloxacin]	urease inhibitory profile (in words) (jack bean (JB) urease): weak urease inhibitions; also recorded: weak enzyme inhibitors
134.5 ± 0.52	78.3 ± 0.85	O=C(O)c1cn(C2CC2)c2cc(N3CCNCC3)c(F)cc2c1=O [ciprofloxacin]	urease inhibitory profile (in words) (jack bean (JB) urease): weak enzyme inhibitors; urease inhibitory profile (in words) (jack bean (JB) urease; listed as Ciprofloxacin): weak urease inhibitions
123.6 ± 0.19	–	CC(C)(O/N=C(\C(=O)N[C@@H]1C(=O)N2C(C(=O)[O-])=C(C[n+]3ccccc3)CS[C@H]12)c1csc(N)n1)C(=O)O [ceftazidime]	inhibition (%) at 0.25 mM (jack bean (JB) urease): 76.94 ± 1.57% and 49.52 ± 1.78%
78.65 ± 0.45	73.3 ± 1.35	CO/N=C(\C(=O)N[C@@H]1C(=O)N2C(C(=O)[O-])=C(C[N+]3(C)CCCC3)CS[C@H]12)c1csc(N)n1 [cefepime]	–
62.9 ± 0.78	92.4 ± 1.53	N[C@@H](C(=O)N[C@@H]1C(=O)N2C(C(=O)O)=C(Cl)CS[C@H]12)c1ccccc1 [cefaclor]	–
27.4 ± 0.74	81.9 ± 1.46	CO/N=C(\C(=O)N[C@@H]1C(=O)N2C(C(=O)O)=C(COC(C)=O)CS[C@H]12)c1csc(N)n1 [cefotaxime]	–
23.7 ± 0.82	91.3 ± 1.86	COCC1=C(C(=O)O)N2C(=O)[C@@H](NC(=O)/C(=N\OC)c3csc(N)n3)[C@H]2SC1 [cefpodoxime]	–
21.4 ± 0.64	91.27 ± 0.85	CC1=C(C(=O)O)N2C(=O)[C@@H](NC(=O)[C@H](N)c3ccc(O)cc3)[C@H]2SC1 [cefadroxil]	–
16.5 ± 0.85	92.5 ± 1.35	CO/N=C1\CN(c2nc3c(cc2F)c(=O)c(C(=O)O)cn3C2CC2)CC1CN (stereo not shown) [gemifloxacin]	–
13.2 ± 0.32	83.67 ± 0.67	CC1COc2c(N3CCN(C)CC3)c(F)cc3c(=O)c(C(=O)O)cn1c23 (stereo not shown) [ofloxacin]	Ki (JB urease enzyme): 5.43 µM; type of inhibition (JB urease enzyme; JB urease): competitive inhibition; also recorded: competitive inhibitors; Vmax (JB urease enzyme; JB urease): 86.62 µM/min
7.24 ± 0.29	81.92 ± 0.62	C[C@H]1COc2c(N3CCN(C)CC3)c(F)cc3c(=O)c(C(=O)O)cn1c23 [levofloxacin]	Ki (JB urease enzyme): 4.91 µM; maximum velocity (JB urease enzyme; JB urease): 84.51 μm/min; type of inhibition (JB urease enzyme; JB urease): competitive inhibitors; Vmax (JB urease enzyme; JB urease): 84.51 µM/min; type of inhibition (JB urease enzyme; JB urease, listed as Levofloxacin): competitive inhibition
